Shown are actives, neighbours in structure and some others; about 2.1% of the full set was active somewhere.
Insulin prom inh: TRM-6 insulin promoter activity inhibition | 130,000 compounds, 0.9% hits | TRM-6 cells (human fetal islet line), insulin promoter-eGFP reporter, imaging; reporter expression induced with tamoxifen | AID 1273 | inhibition, % at 2 µM;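 active = inhibition above the mean plus 3 SD, with well images judged a real hit on visual review, cut at about 60% in these data, passing the limit was not always enough; inconclusive = inhibition over the cutoff but images rejected on review; inactive = inhibition not above the cutoff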
RBBP9 inhibitor: human RBBP9 hydrolase inhibition; AID 1515; 220,000 compounds, 0.2% hits; inhibition, % at 7.94 µM; O75884; recombinant RBBP9, FP-Rh probe fluorescence polarization;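 active = inhibition above the campaign mean of all tested compounds plus 3 SD, cut at about 14% in these data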;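 note: plate controls were DMSO wells with RBBP9 for no effect and wells lacking RBBP9 protein for full effect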
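Measured by – fluorescence polarization · Test system – RBBP9 protein · Input – 2.5 µM RBBP9 dispensing solution, before mixing · Measure – percent inhibition from mP, scaled between DMSO and no-protein wells · Benchmarks – DMSO-treated enzyme wells and wells lacking RBBP9 · Times – preincubation 30 min plus labeling 45 min at 25 °C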
Autophagy HCS: modulators of autophagy; AID 463193; calls only at 10 µM (by protocol); 190,000 compounds, 0.98% hits; MEF GFP-LC3 puncta imaging; test concentration mostly 10 µM;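 active = percentage of spot-positive cells more than 3 SD above its plate mean, without a fluorescence outlier flag or 80% toxicity; inconclusive = no clear call, values can overlap the other calls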;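 note: spot-positive cell cutoff set from DMSO-treated cells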
PKD1 kinase inh: blocks activity of human protein kinase D1 | Q15139 | PKD1 kinase fluorescence polarization assay | inhibition, % (no concentration beside the values) | 200,000 compounds, 0.056% hits; in the data active = inhibition above about 50%
Target sequence (Q15139 whole entry, looked up): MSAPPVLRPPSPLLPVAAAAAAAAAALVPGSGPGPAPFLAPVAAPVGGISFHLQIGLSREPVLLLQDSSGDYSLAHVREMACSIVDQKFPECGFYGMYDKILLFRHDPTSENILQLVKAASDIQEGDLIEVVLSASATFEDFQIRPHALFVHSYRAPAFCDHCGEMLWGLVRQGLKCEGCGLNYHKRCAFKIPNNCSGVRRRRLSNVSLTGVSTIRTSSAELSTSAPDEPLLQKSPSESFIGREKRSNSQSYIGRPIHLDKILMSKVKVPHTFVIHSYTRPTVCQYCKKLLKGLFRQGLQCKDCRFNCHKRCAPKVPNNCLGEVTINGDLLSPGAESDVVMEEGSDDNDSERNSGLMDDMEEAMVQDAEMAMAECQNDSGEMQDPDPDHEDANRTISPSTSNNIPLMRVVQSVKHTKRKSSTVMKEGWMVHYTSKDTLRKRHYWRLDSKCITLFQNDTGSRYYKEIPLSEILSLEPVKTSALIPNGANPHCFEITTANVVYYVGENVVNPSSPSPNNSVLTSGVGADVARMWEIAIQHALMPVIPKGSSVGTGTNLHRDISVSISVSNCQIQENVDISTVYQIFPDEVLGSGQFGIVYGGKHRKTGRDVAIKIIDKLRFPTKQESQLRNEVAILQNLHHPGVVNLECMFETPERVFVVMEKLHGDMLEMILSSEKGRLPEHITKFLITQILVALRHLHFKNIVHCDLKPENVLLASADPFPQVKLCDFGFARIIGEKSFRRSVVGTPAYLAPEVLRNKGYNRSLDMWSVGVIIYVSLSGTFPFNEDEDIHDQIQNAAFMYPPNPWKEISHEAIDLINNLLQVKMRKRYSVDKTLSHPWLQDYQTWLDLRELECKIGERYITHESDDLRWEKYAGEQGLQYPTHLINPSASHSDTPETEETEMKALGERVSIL
Arbovirus anti: arbovirus infection inhibition | arbovirus infection cell-based antiviral screen | inhibition, % at 10 µM | 200,000 compounds, 0.37% hits | AID 1251; in the data active = inhibition above about 30%
Ins promoter up: MIN6 insulin promoter up-regulation; MIN6 insulin promoter-GFP reporter, high-content imaging; stronger effect = higher value; z-score at 5 µM; 190,000 compounds, 0.3% hits;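 active = z-score above 3 at 5 µM with at least 500 cells counted in the well; inconclusive = wells under 500 cells, flagged as cytotoxic or low count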
* hit, by the source's call.

Screening CC(=O)Nc1ccc2c(c1)ncn2-c1ccccc1 returned RBBP9 inhibitor -5 and Ins promoter up -0.02.
`CS(=O)(=O)N(Cc1ccccc1)c1ccc(C(=O)NCCSCc2ccco2)cc1` gave Insulin prom inh -6, RBBP9 inhibitor -6, Autophagy HCS inactive, PKD1 kinase inh -12, Arbovirus anti -10 and Ins promoter up -0.28.
`CCC(C)[C@H](NC(=O)NCc1ccc(Cl)cc1)C(=O)O` (stereo not given in full) gave RBBP9 inhibitor 2 and Ins promoter up 0.05.
For Cc1csc(N/N=C/c2ccc(O)c([N+](=O)[O-])c2)n1 the results were Insulin prom inh 8, RBBP9 inhibitor 0, Autophagy HCS inactive, PKD1 kinase inh -9, Arbovirus anti 1 and Ins promoter up 0.33.
`O=C1c2ccccc2C(=O)C1c1ccnc2ccccc12` gave Insulin prom inh -488, RBBP9 inhibitor -6, Autophagy HCS inactive, PKD1 kinase inh -5 and Arbovirus anti -14.
For Cc1ccc(NC(=O)COC(=O)CN2C(=O)NC(C)(C)C2=O)cc1S(=O)(=O)N1CCOCC1 the results were Insulin prom inh 79*, RBBP9 inhibitor -2, Autophagy HCS inactive, PKD1 kinase inh -7, Arbovirus anti 23 and Ins promoter up 0.18.
CCN(CC)c1ccc(/C=C2\CCC(/C=N/NC(=O)c3ccc(=O)n(C)c3)=C2N2CCOCC2)cc1 was read as RBBP9 inhibitor 1, Autophagy HCS active, PKD1 kinase inh -13, Arbovirus anti -8 and Ins promoter up 2.3.
Cc1cc(=O)[nH]c(N/N=C/C2=C(N3CCOCC3)C(=C\c3ccc(Cl)cc3)/CC2)n1 was read as Insulin prom inh 3, RBBP9 inhibitor -1, Autophagy HCS active, PKD1 kinase inh -1, Arbovirus anti -25 and Ins promoter up 0.33.
CCc1nnc(NC(=O)CSc2nc(C)c3c(c2C#N)CCCC3)s1 was read as Insulin prom inh 85*, RBBP9 inhibitor -4, Autophagy HCS inactive, PKD1 kinase inh -6, Arbovirus anti -7 and Ins promoter up -0.98.
For CCC(=C(c1ccc(OC)cc1)c1ccc(OC)cc1)c1cn(CC(O)CN2CCN(C)CC2)c2ccccc12 (stereo not given) the results were Insulin prom inh 35, RBBP9 inhibitor 2, Autophagy HCS active, PKD1 kinase inh 22, Arbovirus anti -36 and Ins promoter up -2.9.
O=C(c1cccc(S(=O)(=O)N2CCOCC2)c1)N1CCCC1 was read as RBBP9 inhibitor -4, Autophagy HCS inactive, PKD1 kinase inh -2, Arbovirus anti -4 and Ins promoter up 0.64.
`COc1cc(C(=O)Nc2cccc(-c3nc4cc(C)ccc4o3)c2)cc(OC)c1OC` gave Insulin prom inh 71*, RBBP9 inhibitor -10, Autophagy HCS inactive, PKD1 kinase inh -9, Arbovirus anti -11 and Ins promoter up -0.29.
Screening COc1ccc(/C=N/OCC(=O)N=Nc2c(O)[nH]c3ccc(Br)cc23)cc1 returned Insulin prom inh 80*, RBBP9 inhibitor -14, Autophagy HCS inactive, PKD1 kinase inh 3 and Arbovirus anti -16.
Screening Cc1cc(C)nc(N2CCCC(C(=O)NCCc3ccc(F)cc3)C2)n1 (stereo not given) returned Insulin prom inh 86*, RBBP9 inhibitor -3, Autophagy HCS inactive, PKD1 kinase inh -15, Arbovirus anti 0 and Ins promoter up 0.15.
`CC1C=CCC2C(=O)N(c3cccc(C(=O)N4CCN(c5ccc(F)cc5)CC4)c3)C(=O)C12` (stereo not given) gave RBBP9 inhibitor -7, Autophagy HCS inactive, PKD1 kinase inh 0 and Arbovirus anti 5.
For COc1cc(C(=O)Nc2cc(-c3nc4cc(C)ccc4o3)ccc2C)cc(OC)c1OC the results were Insulin prom inh 50, RBBP9 inhibitor -3, Autophagy HCS inactive, PKD1 kinase inh -4, Arbovirus anti -1 and Ins promoter up -0.69.
Screening O=C1CN(C(=O)COc2cccc(F)c2)c2ccccc2N1 returned RBBP9 inhibitor -2, Autophagy HCS inactive, PKD1 kinase inh -2, Arbovirus anti -5 and Ins promoter up -0.28.
`O=[N+]([O-])c1ccc(CSc2nnc(Cc3ccccc3)n2-c2ccc(F)cc2)cc1` gave RBBP9 inhibitor 1, Autophagy HCS active, PKD1 kinase inh -5, Arbovirus anti -8 and Ins promoter up -0.24.
CCCN(CCC)C(=O)Cn1c(=O)c2sccc2n2c(=S)sc(-c3ccccc3)c12 was read as RBBP9 inhibitor -3, Autophagy HCS active, PKD1 kinase inh -8, Arbovirus anti 1 and Ins promoter up -0.11.
Screening COC(=O)c1c(NC(=O)CC2Sc3ccc(C(F)(F)F)cc3NC2=O)sc(C)c1C (stereo not given) returned Insulin prom inh -44, RBBP9 inhibitor -6, Autophagy HCS inactive, PKD1 kinase inh -2, Arbovirus anti -8 and Ins promoter up -0.52.
Screening CCCCN(CCCNC(=O)CN1C(=O)COc2ccccc21)c1ccccc1 returned RBBP9 inhibitor -2, Autophagy HCS active, PKD1 kinase inh -9, Arbovirus anti -4 and Ins promoter up 0.24.
`CCOC(=O)c1sc(C)c2c(=O)n(Cc3ccc(Cl)cc3)cnc12` gave Insulin prom inh -65, RBBP9 inhibitor -2, Autophagy HCS inactive, PKD1 kinase inh 0 and Arbovirus anti 10.
`COc1ccc(S(N)(=O)=O)cc1C(=O)N1CCCC1` gave RBBP9 inhibitor -5, Autophagy HCS inactive, PKD1 kinase inh -5, Arbovirus anti 3 and Ins promoter up 0.12.
`O=S(=O)(Nc1cccc(-c2nc3cccnc3s2)c1)c1ccc2c(c1)OCCO2` gave RBBP9 inhibitor -16, Autophagy HCS inactive, PKD1 kinase inh 2, Arbovirus anti 31* and Ins promoter up -0.25.
Screening CCCCCOc1ccc(Br)cc1/C(C)=N/NC1=NCCN1 returned Insulin prom inh inactive, RBBP9 inhibitor 1, Autophagy HCS active, PKD1 kinase inh 8, Arbovirus anti -36 and Ins promoter up -5.2.
Screening O=C(NNC(=O)c1ccccc1F)c1cccc(Cl)c1 returned Insulin prom inh -10, RBBP9 inhibitor -2, Autophagy HCS inactive, PKD1 kinase inh -11, Arbovirus anti 5 and Ins promoter up -0.26.
Cc1ccccc1C(=O)NCC(=O)NNC(=S)NC(=O)c1ccccc1 was read as Insulin prom inh 23, RBBP9 inhibitor -5, Autophagy HCS inactive, PKD1 kinase inh -9, Arbovirus anti -2 and Ins promoter up 0.19.
For O=C(c1coc(=O)c(Br)c1)N1CCCc2ccccc21 the results were RBBP9 inhibitor 0, Autophagy HCS inactive, PKD1 kinase inh -1, Arbovirus anti 32* and Ins promoter up 0.95.
CCOc1nc2c(c(=O)n(C)c(=O)n2C)n1Cc1ccccc1Cl was read as Insulin prom inh 42, RBBP9 inhibitor -8, Autophagy HCS inactive, PKD1 kinase inh 4, Arbovirus anti 11 and Ins promoter up -2.9.
